According to ChEMBL document CHEMBL1154352, “Toll-like receptor 7 selective synthetic oligoribonucleotide agonists: synthesis and structure-activity relationship studies” (J Med Chem, 2009):
The source made the active and inactive calls. No cut-off for these calls is given here.

Legend:
[1] = target: T1, Toll-like receptor 9 (Mus musculus) (UniProt Q9EQU3); assay: Activation of mouse TLR9 expressed in HEK293 assessed as induction of NF-kappaB activity reporter gene assay; assay type: cell-based
T1 sequence (whole entry): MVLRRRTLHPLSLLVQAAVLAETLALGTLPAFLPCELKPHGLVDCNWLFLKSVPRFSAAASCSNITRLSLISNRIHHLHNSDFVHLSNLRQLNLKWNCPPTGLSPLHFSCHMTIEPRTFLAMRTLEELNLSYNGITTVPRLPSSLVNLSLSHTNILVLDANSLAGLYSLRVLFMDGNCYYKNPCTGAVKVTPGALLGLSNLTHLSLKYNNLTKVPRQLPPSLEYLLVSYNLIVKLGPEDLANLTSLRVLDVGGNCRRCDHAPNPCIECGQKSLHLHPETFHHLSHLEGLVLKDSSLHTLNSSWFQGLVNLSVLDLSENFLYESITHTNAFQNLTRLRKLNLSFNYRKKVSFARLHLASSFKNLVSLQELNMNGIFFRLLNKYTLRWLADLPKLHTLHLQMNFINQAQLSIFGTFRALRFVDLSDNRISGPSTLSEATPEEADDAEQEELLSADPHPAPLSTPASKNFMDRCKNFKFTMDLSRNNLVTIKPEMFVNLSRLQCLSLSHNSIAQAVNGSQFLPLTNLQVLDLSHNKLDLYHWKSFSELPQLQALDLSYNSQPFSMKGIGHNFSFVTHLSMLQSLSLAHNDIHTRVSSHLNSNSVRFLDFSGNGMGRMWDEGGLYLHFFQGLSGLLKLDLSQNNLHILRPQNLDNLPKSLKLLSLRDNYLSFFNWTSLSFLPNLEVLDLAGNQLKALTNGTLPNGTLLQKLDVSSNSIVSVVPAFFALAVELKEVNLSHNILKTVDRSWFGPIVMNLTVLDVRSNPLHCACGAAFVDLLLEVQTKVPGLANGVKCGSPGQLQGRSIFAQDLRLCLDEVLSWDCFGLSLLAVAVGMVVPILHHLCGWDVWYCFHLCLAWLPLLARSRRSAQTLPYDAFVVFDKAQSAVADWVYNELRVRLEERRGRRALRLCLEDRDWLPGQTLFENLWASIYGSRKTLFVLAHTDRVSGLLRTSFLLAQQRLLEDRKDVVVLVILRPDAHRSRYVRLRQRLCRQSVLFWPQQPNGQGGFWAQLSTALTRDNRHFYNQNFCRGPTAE

Splenocyte = assay: Immunomodulatory activity in C57BL/6 mouse splenocytes bearing TLR7 receptor assessed as IL6 release at 100 ug/ml after 24 hrs by ELISA; assay type: functional, cell-based
In short: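 C57BL/6 splenocytes in RPMI 1640 with 10% FBS, penicillin/streptomycin, 2 mM L-glutamine, plated at 5 × 10^6 cells/mL; compounds in PBS added, 37 °C for 24 h. Supernatant IL-12 and IL-6 by ELISA; representative of three independent experiments.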

PBMC = assay: Immunomodulatory activity in human PBMC assessed as induction of IL12 at 100 ug/ml after 24 hrs; assay type: functional, cell-based
In short: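 Human PBMCs plated at 5 × 10^6 cells/mL; compounds dissolved in PBS added at various concentrations, 37 °C for 24 h. Supernatant cytokines/chemokines quantified with human Luminex multiplex kit.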

Homo sapiens = organism: Homo sapiens; assay: Ratio of human TLR7 activity to human TLR8 activity
In short: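 TLR7/TLR8 ratio computed from fold NF-κB (SEAP reporter) activation in HEK293 cells stably expressing human TLR7 versus TLR8, compounds at 50 μg/mL, 18 h exposure; representative of three independent experiments.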

[2] = Metabolic stability in human serum assessed as full length product remaining after 10 mins by HPLC; assay type: ADME, cell-free; details: read-out: Stability
In short: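 About 0.5 A260 units compound in 1% human serum in PBS, 37 °C; aliquot taken at 10 min, analysed by anion-exchange HPLC for percent intact full-length product.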

SMILES	Activity [1]	Activity (Splenocyte)	Activity (PBMC) [pg/mL]	Ratio (Homo sapiens)	remaining at 10 min [2] [%]
Nc1ccn([C@@H]2O[C@H](COP(=O)(S)O[C@H]3[C@@H](O)[C@H](n4cnc5c(N)ncnc54)O[C@@H]3CO)[C@@H](OP(=O)(S)OC[C@H]3O[C@@H](n4ccc5c(=O)[nH]c(N)nc54)[C@H](O)[C@@H]3OP(=O)(S)OC[C@H]3O[C@@H](n4ccc(N)nc4=O)[C@H](O)[C@@H]3OP(=O)(S)OC[C@H]3O[C@@H](n4ccc(=O)[nH]c4=O)[C@H](O)[C@@H]3OP(=O)(S)OC[C@H]3O[C@@H](n4ccc5c(=O)[nH]c(N)nc54)[C@H](O)[C@@H]3OP(=O)(S)OC[C@H]3O[C@@H](n4cnc5c(N)ncnc54)[C@H](O)[C@@H]3OP(=O)(S)OC[C@H]3O[C@@H](n4ccc5c(=O)[nH]c(N)nc54)[C@H](O)[C@@H]3OP(=O)(S)OC[C@H]3O[C@@H](n4ccc(N)nc4=O)[C@H](O)[C@@H]3OP(=O)(S)OC[C@H]3O[C@@H](n4ccc(=O)[nH]c4=O)[C@H](O)[C@@H]3OP(=O)(S)OC[C@H]3O[C@@H](n4ccc(=O)[nH]c4=O)[C@H](O)[C@@H]3OP(=O)(S)OCC(O)COP(=O)(S)O[C@H]3[C@@H](O)[C@H](n4ccc(=O)[nH]c4=O)O[C@@H]3COP(=O)(S)O[C@H]3[C@@H](O)[C@H](n4ccc(=O)[nH]c4=O)O[C@@H]3COP(=O)(S)O[C@H]3[C@@H](O)[C@H](n4ccc(N)nc4=O)O[C@@H]3COP(=O)(S)O[C@H]3[C@@H](O)[C@H](n4ccc5c(=O)[nH]c(N)nc54)O[C@@H]3COP(=O)(S)O[C@H]3[C@@H](O)[C@H](n4cnc5c(N)nc(N)nc54)O[C@@H]3COP(=O)(S)O[C@H]3[C@@H](O)[C@H](n4ccc5c(=O)[nH]c(N)nc54)O[C@@H]3COP(=O)(S)O[C@H]3[C@@H](O)[C@H](n4ccc(=O)[nH]c4=O)O[C@@H]3COP(=O)(S)O[C@H]3[C@@H](O)[C@H](n4ccc(N)nc4=O)O[C@@H]3COP(=O)(S)O[C@H]3[C@@H](O)[C@H](n4ccc5c(=O)[nH]c(N)nc54)O[C@@H]3COP(=O)(S)O[C@H]3[C@@H](O)[C@H](n4ccc(N)nc4=O)O[C@@H]3COP(=O)(S)O[C@H]3[C@@H](O)[C@H](n4cnc5c(N)ncnc54)O[C@@H]3CO)[C@H]2O)c(=O)n1 (stereo not given in full)	inactive	Active	2240	29.6	78
Nc1ccn([C@@H]2O[C@H](COP(=O)(S)O[C@H]3[C@@H](O)[C@H](n4ccc5c(=O)[nH]c(N)nc54)O[C@@H]3CO[C@H]3[C@@H](O)[C@H](n4cnc5c(N)ncnc54)O[C@@H]3COP(=O)(S)O[C@H]3[C@@H](O)[C@H](n4ccc5c(=O)[nH]c(N)nc54)O[C@@H]3COP(=O)(S)O[C@H]3[C@@H](O)[C@H](n4ccc(=O)[nH]c4=O)O[C@@H]3COP(=O)(S)O[C@H]3[C@@H](O)[C@H](n4ccc(N)nc4=O)O[C@@H]3COP(=O)(S)O[C@H]3[C@@H](O)[C@H](n4ccc5c(=O)[nH]c(N)nc54)O[C@@H]3COP(=O)(S)O[C@H]3[C@@H](O)[C@H](n4ccc(=O)[nH]c4=O)O[C@@H]3COP(=O)(S)O[C@H]3[C@@H](O)[C@H](n4ccc(=O)[nH]c4=O)O[C@@H]3CO)[C@@H](OP(=O)(S)OC[C@H]3O[C@@H](n4ccc(=O)[nH]c4=O)[C@H](O)[C@@H]3OP(=O)(S)OC[C@H]3O[C@@H](n4ccc(=O)[nH]c4=O)[C@H](O)[C@@H]3OP(=O)(S)OCC(O)COP(=O)(S)O[C@H]3[C@@H](O)[C@H](n4ccc(=O)[nH]c4=O)O[C@@H]3COP(=O)(S)O[C@H]3[C@@H](O)[C@H](n4ccc(=O)[nH]c4=O)O[C@@H]3COP(=O)(S)O[C@H]3[C@@H](O)[C@H](n4ccc(N)nc4=O)O[C@@H]3COP(=O)(S)O[C@H]3[C@@H](O)[C@H](n4ccc5c(=O)[nH]c(N)nc54)O[C@@H]3CO[C@H]3[C@@H](O)[C@H](n4cnc5c(N)ncnc54)O[C@@H]3COP(=O)(S)O[C@H]3[C@@H](O)[C@H](n4ccc5c(=O)[nH]c(N)nc54)O[C@@H]3COP(=O)(S)O[C@H]3[C@@H](O)[C@H](n4ccc(=O)[nH]c4=O)O[C@@H]3COP(=O)(S)O[C@H]3[C@@H](O)[C@H](n4ccc(N)nc4=O)O[C@@H]3COP(=O)(S)O[C@H]3[C@@H](O)[C@H](n4ccc5c(=O)[nH]c(N)nc54)O[C@@H]3COP(=O)(S)O[C@H]3[C@@H](O)[C@H](n4ccc(=O)[nH]c4=O)O[C@@H]3COP(=O)(S)O[C@H]3[C@@H](O)[C@H](n4ccc(=O)[nH]c4=O)O[C@@H]3CO)[C@H]2O)c(=O)n1 (stereo not given in full)	inactive	Active	1370	66.8	83
Nc1ccn([C@@H]2O[C@H](COP(=O)(S)O[C@H]3[C@@H](O)[C@H](n4cnc5c(N)ncnc54)O[C@@H]3COP(=O)(S)O[C@H]3[C@@H](O)[C@H](n4cnc5c(N)ncnc54)O[C@@H]3CO)[C@@H](OP(=O)(S)OC[C@H]3O[C@@H](n4ccc(=O)[nH]c4=O)[C@H](O)[C@@H]3OP(=O)(S)OC[C@H]3O[C@@H](n4ccc(=O)[nH]c4=O)[C@H](O)[C@@H]3OP(=O)(S)OC[C@H]3O[C@@H](n4ccc5c(=O)[nH]c(N)nc54)[C@H](O)[C@@H]3OP(=O)(S)OC[C@H]3O[C@@H](n4cnc5c(N)ncnc54)[C@H](O)[C@@H]3OP(=O)(S)OC[C@H]3O[C@@H](n4ccc5c(=O)[nH]c(N)nc54)[C@H](O)[C@@H]3OP(=O)(S)OC[C@H]3O[C@@H](n4ccc(N)nc4=O)[C@H](O)[C@@H]3OP(=O)(S)OC[C@H]3O[C@@H](n4ccc(=O)[nH]c4=O)[C@H](O)[C@@H]3OP(=O)(S)OC[C@H]3O[C@@H](n4ccc(=O)[nH]c4=O)[C@H](O)[C@@H]3OP(=O)(S)OCC(O)COP(=O)(S)O[C@H]3[C@@H](O)[C@H](n4ccc(=O)[nH]c4=O)O[C@@H]3COP(=O)(S)O[C@H]3[C@@H](O)[C@H](n4ccc(=O)[nH]c4=O)O[C@@H]3COP(=O)(S)O[C@H]3[C@@H](O)[C@H](n4ccc(N)nc4=O)O[C@@H]3COP(=O)(S)O[C@H]3[C@@H](O)[C@H](n4ccc5c(=O)[nH]c(N)nc54)O[C@@H]3COP(=O)(S)O[C@H]3[C@@H](O)[C@H](n4cnc5c(N)ncnc54)O[C@@H]3COP(=O)(S)O[C@H]3[C@@H](O)[C@H](n4ccc5c(=O)[nH]c(N)nc54)O[C@@H]3COP(=O)(S)O[C@H]3[C@@H](O)[C@H](n4ccc(=O)[nH]c4=O)O[C@@H]3COP(=O)(S)O[C@H]3[C@@H](O)[C@H](n4ccc(=O)[nH]c4=O)O[C@@H]3COP(=O)(S)O[C@H]3[C@@H](O)[C@H](n4ccc(N)nc4=O)O[C@@H]3COP(=O)(S)O[C@H]3[C@@H](O)[C@H](n4cnc5c(N)ncnc54)O[C@@H]3COP(=O)(S)O[C@H]3[C@@H](O)[C@H](n4cnc5c(N)ncnc54)O[C@@H]3CO)[C@H]2O)c(=O)n1 (stereo not given in full)	inactive	Active	527	20.1	82
